Reference: ChEMBL document CHEMBL3804810, “A structural insight into the P1S1 binding mode of diaminoethylphosphonic and phosphinic acids, selective inhibitors of alanine aminopeptidases” (Eur J Med Chem, 2016)
Calls of active or inactive are those of the source. No cut-off for these calls is given here.

Assays:
Cytosol aminopeptidase [1] = biological target: T1, Cytosol aminopeptidase (Sus scrofa, UniProt P28839); test: Inhibition of porcine kidney leucine aminopeptidase M17 using Leu-AMC as substrate preincubated for 30 to 60 mins followed by substrate addition measured for 15 mins by spectrofluorimetric analysis
T1 sequence (P28839 whole entry): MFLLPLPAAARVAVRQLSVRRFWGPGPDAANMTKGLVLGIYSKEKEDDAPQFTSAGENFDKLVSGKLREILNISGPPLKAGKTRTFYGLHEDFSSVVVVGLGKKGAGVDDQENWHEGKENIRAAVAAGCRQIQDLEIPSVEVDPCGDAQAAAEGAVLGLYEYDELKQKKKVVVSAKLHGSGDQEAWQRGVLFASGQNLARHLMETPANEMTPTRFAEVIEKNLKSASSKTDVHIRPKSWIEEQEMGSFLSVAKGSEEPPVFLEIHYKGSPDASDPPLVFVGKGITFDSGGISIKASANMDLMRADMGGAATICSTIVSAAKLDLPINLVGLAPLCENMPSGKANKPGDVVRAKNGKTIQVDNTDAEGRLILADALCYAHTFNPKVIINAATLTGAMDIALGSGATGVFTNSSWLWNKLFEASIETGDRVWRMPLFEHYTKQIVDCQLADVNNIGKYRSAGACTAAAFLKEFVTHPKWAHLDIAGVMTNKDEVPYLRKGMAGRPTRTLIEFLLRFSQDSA
In short: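 Inhibitor concentrations were tested up to 800 μM against the porcine kidney enzyme. Values are reported as inhibition constants (Ki).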

[2] = Inhibition of recombinant Neisseria meningitidis N-terminal His6-tagged alanyl aminopeptidase M1 expressed in Escherichia coli BL21 cells using Ala-AMC as substrate preincubated for 30 to 60 mins followed by substrate addition measured for 15 mins by spectrofluorimetric analysis
Cytosol aminopeptidase [3] = biological target: T1, Cytosol aminopeptidase; test: Inhibition of porcine kidney leucine aminopeptidase M17 using L-leucine p-nitro-anilide as substrate by spectrophotometric analysis
[4] = biological target: T2, Cytosol aminopeptidase (Sus scrofa) (UniProt P28839); test: Inhibition of porcine kidney leucine aminopeptidase M17 using Leu-AMC as substrate up to 0.8 mM preincubated for 30 to 60 mins followed by substrate addition measured for 15 mins by spectrofluorimetric analysis
T2 sequence (whole entry): T1 sequence (P28839 whole entry)

Compound | Ki (Cytosol aminopeptidase [1]) [µM] | other results
NC(CCC1CCCCC1)P(=O)(O)O (stereo not drawn) | 0.21 | –
CNCC(N)P(=O)(O)O (stereo not drawn) | – | Ki [2]: 29.6 µM
NCCNCC(N)P(=O)(O)O (stereo not drawn) | 289 | –
NC(CNCC1CCCO1)P(=O)(O)O (stereo not drawn) | 69.1 | –
CCCCCCNCC(N)P(=O)(O)O (stereo not drawn) | 119 | –
NC(CNCc1ccccc1)P(=O)(O)O (stereo not drawn) | – | Ki (Cytosol aminopeptidase [3]): 350 µM
Nc1ccc(CNCC(N)P(=O)(O)O)cc1 (stereo not drawn) | 7.02 | –
CN(C)CCNCC(N)P(=O)(O)O (stereo not drawn) | 72.6 | Ki [2]: 26 µM
NCC(N)P(=O)(O)O (stereo not drawn) | – | Ki [2]: 0.589 µM
NC(CN1CCOCC1)P(=O)(O)O (stereo not drawn) | – | inhibition [4]: inactive
CC(NCC(N)P(=O)(O)O)c1ccccc1 (stereo not drawn) | – | Ki (Cytosol aminopeptidase [3]): 600 µM
NC(CN1CCCCC1)P(=O)(O)O (stereo not drawn) | – | Ki (Cytosol aminopeptidase [3]): 1410 µM
NC(CNC1CCCCC1)P(=O)(O)CC(Cc1ccccc1)C(=O)O (stereo not drawn) | 28.3 | –

More lines, main results first:

Ki (Cytosol aminopeptidase [1]) [µM] | Compound | other results
26.2 | COc1ccc(CNCC(N)P(=O)(O)O)cc1 (stereo not drawn) | –
15.2 | CC(C)CNCC(N)P(=O)(O)CC(Cc1ccccc1)C(=O)O (stereo not drawn) | –
23.8 | NC(CNC1CCCCCC1)P(=O)(O)CC(Cc1ccccc1)C(=O)O (stereo not drawn) | –
68.4 | NC(CNCC1CCNCC1)P(=O)(O)O (stereo not drawn) | –
108 | NC(CNCCc1ccccc1)P(=O)(O)O (stereo not drawn) | –
21 | CCCNCC(N)P(=O)(O)CC(Cc1ccccc1)C(=O)O (stereo not drawn) | –
19.5 | COc1ccc(CCNCC(N)P(=O)(O)O)cc1 (stereo not drawn) | –
71.1 | CC(C)(C)c1ccc(CNCC(N)P(=O)(O)O)cc1 (stereo not drawn) | –
64.4 | NCC(N)P(=O)(O)CC(Cc1ccccc1)C(=O)O (stereo not drawn) | –
26.5 | NCc1ccc(CNCC(N)P(=O)(O)O)cc1 (stereo not drawn) | –
20.8 | NC(CNC1CCCCCC1)P(=O)(O)O (stereo not drawn) | –
55.8 | NC(CNCCN1CCNCC1)P(=O)(O)O (stereo not drawn) | –
240 | NC1CCCCC1NCC(N)P(=O)(O)O (stereo not drawn) | –
21.1 | COc1ccc(CCNCC(N)P(=O)(O)CC(Cc2ccccc2)C(=O)O)cc1 (stereo not drawn) | –
